Experimental data as given in ChEMBL document CHEMBL1125929, “Octoclothepin enantiomers. A reinvestigation of their biochemical and pharmacological activity in relation to a new receptor-interaction model for dopamine D-2 receptor antagonists” (J Med Chem, 1991).

Key:
Format in all cases: functional
Settings in all cases: sc
Rattus norvegicus [1] = assay: Dose to antagonise, when given subcutaneously to 6-OH-DA-lesioned rats, using SK & F 38393 antagonism test.(in vivo)
How it was run: (§1)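 Unilateral 6-OHDA-lesioned rats, tested 2–9 months after lesioning once stable contralateral circling was seen. Agonist was pergolide (0.05 μmol/kg sc) or SK&F 38393 (4.3 μmol/kg sc), given 2 h after the test compound. Inhibition was calculated as percent of each rat's own control circling response. Four to eight rats per dose.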

Rattus norvegicus [2] = assay: Dose to antagonise, when given subcutaneously to rats (in vivo) using inhibition of locomotor motility test
How it was run: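 Locomotor activity of male Wistar rats was measured in photocell cages 2 h after test compound or saline. Four to eight animals per dose.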

Rattus norvegicus [3] = assay: Dose to antagonise, when given subcutaneously to rats (in vivo) using quipazine antagonism test.
How it was run: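 Rats got test compound 2 h before quipazine (15 μmol/kg sc). Each rat was observed singly in a perspex box, and head twitches were counted 30–40 min after quipazine. Inhibition was expressed as percent of a parallel control group. Four to eight rats per dose.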

Mus musculus = assay: Dose to antagonise, when given subcutaneously to mice (in vivo) using methyl phenidate antagonism test
How it was run: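 Male NMRI mice (18–25 g) got test compound sc 2 h before methyl phenidate (222 μmol/kg sc). Mice were placed in pairs on corrugated cardboard in gnawing cages. Gnawing was judged 1 h later by inspecting the cardboard. Six to nine pairs per dose.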

Rattus norvegicus [4] = assay: Dose to antagonise, when given subcutaneously to rats (in vivo) using catalepsy test, maximum effect 1-6h.
How it was run: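 Male Wistar rats (170–270 g) were scored hourly 1–6 h after dosing on a vertical wire grid. Catalepsy counted as present after at least 15-s immobility. The maximum effect over 1–6 h was taken. Eight to twelve animals per dose.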

Rattus norvegicus [5] = assay: Dose to antagonise, when given subcutaneously to rats (in vivo) using flexor reflex St 587 antagonism test.
Rattus norvegicus [6] = assay: Dose to antagonise, when given subcutaneously to 6-OH-DA-lesioned rats, using pergolide antagonism test.(in vivo); how it was run: as §1

| SMILES | ED50 (Rattus norvegicus [1]) | ED50 (Rattus norvegicus [2]) | ED50 (Rattus norvegicus [3]) | ED50 (Mus musculus) | ED50 (Rattus norvegicus [4]) | ED50 (Rattus norvegicus [5]) | ED50 (Rattus norvegicus [6]) |
| --- | --- | --- | --- | --- | --- | --- | --- |
| CN1CCN([C@H]2Cc3ccccc3Sc3ccc(Cl)cc32)CC1 | 0.85 µmol/kg | 0.12 µmol/kg | 0.02 µmol/kg | 0.2 µmol/kg | 0.65 µmol/kg | 0.26 µmol/kg | 0.017 µmol/kg |
| CN1CCN([C@@H]2Cc3ccccc3Sc3ccc(Cl)cc32)CC1 | 1.9 µmol/kg | 0.46 µmol/kg | 0.012 µmol/kg | 3.8 µmol/kg | 24 µmol/kg | 0.095 µmol/kg | 0.31 µmol/kg |
| CN1CCN(C2Cc3ccccc3Sc3ccc(Cl)cc32)CC1 (stereo unspecified) [CLOROTEPINE] | 0.25 µmol/kg | 0.18 µmol/kg | 0.019 µmol/kg | 0.19 µmol/kg | 1.3 µmol/kg | 0.064 µmol/kg | 0.033 µmol/kg |
